Calls of active or inactive are those of the source. No cut-off for these calls is given here.
Tests used:
Hepatitis B virus [1] = assay: Antiviral activity against hepatitis B virus infected in human HepG2.2.15 cells assessed as HBsAg secretion at 5 uM incubated for 9 days by ELISA (reference value: 8.41+/- 0.54 ng/ml); format: functional
Hepatitis B virus [2] = assay: Antiviral activity against hepatitis B virus infected in human HepG2.2.15 cells assessed as reduction in HBV DNA level incubated for 9 days by real time-PCR analysis; format: functional, organism-based
Hepatitis B virus [3] = assay: Antiviral activity against hepatitis B virus infected in human HepG2.2.15 cells assessed as reduction in HBeAg secretion at 5 uM incubated for 9 days by ELISA (reference value: 25.13 +/- 1.93 ng/ml); format: functional
HepG2 [4] = assay: Antiproliferative activity against human HepG2 cells assessed as inhibition of cell growth incubated for 24 hrs by MTT assay; format: functional, cell-based; details: HepG2, 24 h
In short: (§1)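 HepG2 cells exposed to a range of concentrations for the stated times, then inhibition rate measured by MTT.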

HepG2 [5] = assay: Antiproliferative activity against human HepG2 cells assessed as inhibition of cell growth incubated for 72 hrs by MTT assay; format: functional, cell-based; details: HepG2, 72 h; in short: as §1
HepG2 [6] = assay: Induction of apoptosis in human HepG2 cells assessed as late apoptotic cells at 2.5 uM incubated for 24 hrs by annexin -V/propidium iodide staining based flow cytometry (reference value: 4.72%); format: functional
HepG2 [7] = assay: Inhibition of NTCP protein expression in human HepG2 cells at 2.5 to 10 uM incubated for 24 hrs by western blot analysis; format: functional, cell-based
In short: (§2)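 HepG2 cells treated 24 h at several concentrations; NTCP, PARP, Bax, Bcl-2 and caspase-3 detected by western blot.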

HepG2 [8] = assay: Induction of apoptosis in human HepG2 cells assessed as downregulation of Bcl2 protein expression at 2.5 to 10 uM incubated for 24 hrs by Western blot analysis; format: functional, cell-based; in short: as §2
HepG2 [9] = assay: Induction of apoptosis in human HepG2 cells assessed as late apoptotic cells at 10 uM incubated for 24 hrs by annexin -V/propidium iodide staining based flow cytometry (reference value: 4.72%); format: functional
HepG2 [10] = assay: Induction of apoptosis in human HepG2 cells assessed as upregulation of Bax protein expression at 2.5 to 10 uM incubated for 24 hrs by Western blot analysis; format: functional, cell-based; in short: as §2
HepG2 [11] = assay: Induction of apoptosis in human HepG2 cells assessed as early apoptotic cells at 5 uM incubated for 24 hrs by annexin -V/propidium iodide staining based flow cytometry (reference value: 2.23%); format: functional
HepG2 [12] = assay: Induction of apoptosis in human HepG2 cells assessed as increase in PARP cleavage at 2.5 to 10 uM incubated for 24 hrs by Western blot analysis; format: functional, cell-based; in short: as §2
HepG2 [13] = assay: Induction of apoptosis in human HepG2 cells assessed as early apoptotic cells at 10 uM incubated for 24 hrs by annexin -V/propidium iodide staining based flow cytometry (reference value: 2.23%); format: functional
HepG2 [14] = assay: Induction of apoptosis in human HepG2 cells assessed as increase in caspase-3 cleavage at 2.5 to 10 uM incubated for 24 hrs by Western blot analysis; format: functional, cell-based; in short: as §2
HepG2 [15] = assay: Antiproliferative activity against human HepG2 cells assessed as inhibition of cell growth incubated for 48 hrs by MTT assay; format: functional, cell-based; details: HepG2, 48 h; in short: as §1
HepG2 [16] = assay: Induction of apoptosis in human HepG2 cells assessed as early apoptotic cells at 2.5 uM incubated for 24 hrs by annexin -V/propidium iodide staining based flow cytometry (reference value: 2.23%); format: functional
HepG2 [17] = assay: Induction of apoptosis in human HepG2 cells assessed as late apoptotic cells at 5 uM incubated for 24 hrs by annexin -V/propidium iodide staining based flow cytometry (reference value: 4.72%); format: functional
HepG2 [18] = assay: Induction of cell morphological changes in human HepG2 cells assessed as condensed chromatin at 2.5 to 10 uM incubated for 24 hrs by Hoechst 33258 staining based fluorescence microscopy; format: functional
In short: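 HepG2 cells treated 24 h at several concentrations, stained with Hoechst 33258, chromatin morphology examined by fluorescence microscopy.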

[19] = target: T1, Hepatic sodium/bile acid cotransporter (Homo sapiens, UniProt Q14973); assay: Inhibition of human recombinant NTCP expressed in CHO cells assessed as reduction in [3H]taurocholate uptake incubated for 2 mins by scintillation counting method; format: cell-based
T1 sequence (Q14973 whole entry): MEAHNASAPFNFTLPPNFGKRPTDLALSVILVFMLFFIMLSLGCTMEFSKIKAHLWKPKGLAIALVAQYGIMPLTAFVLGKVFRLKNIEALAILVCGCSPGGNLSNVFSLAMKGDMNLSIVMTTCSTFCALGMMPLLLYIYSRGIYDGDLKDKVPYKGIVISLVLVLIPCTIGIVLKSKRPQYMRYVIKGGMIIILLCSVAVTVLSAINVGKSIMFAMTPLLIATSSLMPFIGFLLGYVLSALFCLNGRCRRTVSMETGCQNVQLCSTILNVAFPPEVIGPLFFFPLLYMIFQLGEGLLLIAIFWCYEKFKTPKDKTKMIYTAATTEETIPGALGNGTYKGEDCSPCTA

[20] = target: T1, Hepatic sodium/bile acid cotransporter; assay: Inhibition of human recombinant NTCP expressed in CHO cells assessed as reduction in [3H]taurocholate uptake preincubated for 1 hr by radioactive scintillation counting method; format: cell-based
[21] = target: T1, Hepatic sodium/bile acid cotransporter; assay: Inhibition of NTCP in human hepatocytes; format: cell-based
[22] = target: T1, Hepatic sodium/bile acid cotransporter; assay: Inhibition of NTCP in human hepatocytes assessed as reduction in Na+-dependent [3H]taurocholate uptake measured at 45s following compound addition by liquid scintillation counting method; format: cell-based

IC50 (HepG2 [4]) [µM] | SMILES | Activity (Hepatitis B virus [1]) [ng/mL] | Activity (Hepatitis B virus [3]) [ng/mL] | also measured
4.7 | O=C(CNC(=O)c1cccnc1Cl)N/N=C/c1ccc(OCc2ccccc2Cl)cc1 | 2.48 | 7.36 | inhibition (Hepatitis B virus [2]): Active
47.5 | Cc1ccc(C(=O)NCC(=O)N/N=C/c2cccc(OCc3ccccc3Cl)c2)cc1 | 5.74 | 18.09 | –
28.1 | Cc1ccc(C(=O)NCC(=O)N/N=C/c2ccc(OCc3ccccc3Cl)cc2)cc1 | 4.83 | 14.29 | –
25.4 | Cc1sc(NC(=O)CCn2cnc3ccccc3c2=O)nc1-c1ccc(Cl)cc1 | – | – | –
> 50 | CCN(CC)c1ccc(/C=N/NC(=O)CNC(=O)c2ccc(C)cc2)c(OCc2ccccc2Cl)c1 | 8.37 | 24.55 | –
2.8 | Cc1ccc(C(=O)NCC(=O)N/N=C/c2ccccc2OCc2cc3c(cc2Cl)OCO3)cc1 | 1.93 | 7.43 | IC50 (HepG2 [5]): 900 nM; Activity (HepG2 [6]): 15.33%; inhibition (HepG2 [7]): Active; Activity (HepG2 [8]): Active; Activity (HepG2 [9]): 30.48%; inhibition (Hepatitis B virus [2]): Active; Activity (HepG2 [10]): Active; Activity (HepG2 [11]): 5.39%; Activity (HepG2 [12]): Active; Activity (HepG2 [13]): 5.99%; Activity (HepG2 [14]): Active; IC50 (HepG2 [15]): 1200 nM; Activity (HepG2 [16]): 4.73%; Activity (HepG2 [17]): 21.66%; Activity (HepG2 [18]): Active
– | CC(C)n1c(/C=C/C(O)CC(O)CC(=O)O)c(-c2ccc(F)cc2)c2ccccc21 (stereo unspecified) [FLUVASTATIN] | – | – | IC50 [19]: 40 µM
10.1 | O=C(CNC(=O)c1cccnc1)N/N=C/c1ccc(OCc2cc3c(cc2Cl)OCO3)cc1 | 3.71 | 11.45 | –
> 50 | Cc1ccc(C(=O)NCC(=O)N/N=C/c2ccccc2OCc2ccc(C#N)cc2)cc1 | 8.25 | 25.25 | –
> 50 | O=C(CNC(=O)c1cccnc1Cl)N/N=C/c1ccccc1OCc1cc2c(cc1Cl)OCO2 | 8.39 | 25.47 | –
> 50 | COc1ccc(COc2ccccc2/C=N/NC(=O)CNC(=O)c2ccc(C)cc2)cc1 | 7.66 | 23.04 | –
– | C[C@H](Cn1cnc2c(N)ncnc21)OCP(=O)(O)O [TENOFOVIR ANHYDROUS] | 1.72 | 5.6 | –
17.1 | O=C(CNC(=O)c1ccc(F)cc1)N/N=C/c1ccccc1OCc1cc2c(cc1Cl)OCO2 | 3.98 | 11.84 | –
13.4 | Cc1ccc(C(=O)NCC(=O)N/N=C/c2ccccc2OCc2ccccc2Cl)cc1 | 3.95 | 15.01 | –
26.4 | O=C(COc1ccc(Cl)cc1)NCc1ccc(CNC(=O)COc2ccc(Cl)cc2)cc1 | – | – | –
> 50 | O=C(CNC(=O)c1ccc(-c2ccccc2)cc1)N/N=C/c1ccc(OCc2cc3c(cc2Cl)OCO3)cc1 | 7.66 | 23.8 | –
– | CCCNS(=O)(=O)Nc1ncnc(OCCOc2ncc(Br)cn2)c1-c1ccc(Br)cc1 | – | – | IC50 [20]: 10 µM
14.9 | Cc1ccc(C(=O)NCC(=O)N/N=C/c2ccc(OCc3cc4c(cc3Cl)OCO4)cc2)cc1 | 3.91 | 11.47 | –
16.9 | O=C(CNC(=O)c1cccnc1Cl)N/N=C/c1ccccc1OCc1ccccc1Cl | 4.08 | 12.55 | –

IC50 (HepG2 [4]) [µM] | SMILES | Activity (Hepatitis B virus [1]) [ng/mL] | Activity (Hepatitis B virus [3]) [ng/mL] | also measured
15.7 | COc1ccc(/C=N/NC(=O)CNC(=O)c2ccc(F)cc2)c(OCc2ccccc2Cl)c1 | 4.23 | 13.07 | –
32.9 | C[C@]1(C(=O)NCCOc2ccc(C3CCCCC3)cc2)CO[C@@H](c2ccccc2)OC1 | – | – | –
23.4 | Cc1cccc(CSCCNC(=O)CN(c2cccc(C(F)(F)F)c2)S(C)(=O)=O)c1 | – | – | –
> 50 | CCN(CC)c1ccc(/C=N/NC(=O)CNC(=O)c2ccc(C#N)cc2)c(OCc2ccccc2Cl)c1 | 8.17 | 24.86 | –
> 50 | COc1ccc(/C=N/NC(=O)CNC(=O)c2ccc(C#N)cc2)c(OCc2ccccc2Cl)c1 | 8.29 | 25.47 | –
> 50 | O=C(CNC(=O)c1ccc(-c2ccccc2)cc1)N/N=C/c1ccccc1OCc1cc2c(cc1Cl)OCO2 | 7.72 | 24.07 | –
> 50 | N#Cc1ccc(C(=O)NCC(=O)N/N=C/c2ccccc2OCc2ccccc2Cl)cc1 | 8.33 | 25.22 | –
– | Cc1cc(OCCCS(C)(=O)=O)cc(C)c1-c1cccc(COc2ccc3c(c2)OC[C@H]3CC(=O)O)c1 | – | – | IC50 [21]: 2000 nM
3.1 | O=C(CNC(=O)c1cccnc1Cl)N/N=C/c1cccc(OCc2ccccc2Cl)c1 | 2.05 | 6.43 | inhibition (Hepatitis B virus [2]): Active
> 50 | CCN(CC)c1ccc(/C=N/NC(=O)CNC(=O)c2ccc(F)cc2)c(OCc2ccccc2Cl)c1 | 8.04 | 24.34 | –
53.2 | Cc1cc(C)cc(OCC(=O)NCCNC(=O)COc2cc(C)cc(C)c2)c1 | – | – | –
– | COc1ccccc1Oc1c(NS(=O)(=O)c2ccc(C(C)(C)C)cc2)nc(-c2ncccn2)nc1OCCO [BOSENTAN] | – | – | IC50 [22]: 30 µM
35.7 | C[C@H](NC(=O)COc1ccc(S(=O)(=O)N[C@H](C)c2ccccc2)cc1)c1ccccc1 | – | – | –
> 50 | Cc1ccc(C(=O)NCC(=O)N/N=C/c2ccccc2OCc2ccc(Cl)cc2)cc1 | 7.79 | 22.99 | –
> 50 | COc1ccc(/C=N/NC(=O)CNC(=O)c2ccc(C)cc2)c(OCc2ccccc2Cl)c1 | 7.94 | 23.53 | –
18.6 | Cc1ccccc1OCC(=O)N/N=C/c1cccc(OCc2ccccc2)c1 | – | – | –
> 50 | O=C(CNC(=O)c1ccc(-c2ccccc2)cc1)N/N=C/c1ccccc1OCc1ccccc1Cl | 8.31 | 24.88 | –
24.9 | O=C(CNC(=O)c1ccc(F)cc1)N/N=C/c1ccccc1OCc1ccccc1Cl | 5.03 | 14.53 | –

SMILES | IC50 (HepG2 [4]) [µM] | Activity (Hepatitis B virus [1]) [ng/mL] | Activity (Hepatitis B virus [3]) [ng/mL] | also measured
O=C1CC(c2ccccc2)CC(=O)C1=CNCCN1CCN(C(=O)Cc2ccccc2)CC1 (stereo unspecified) | 70.2 | – | – | –
